Results on 28 molecules are retold here after ChEMBL document CHEMBL2331267 (J Med Chem, 2013).

Series [1] concerns the target T1, Acid ceramidase (Rattus norvegicus, UniProt Q6P7S1).
T1 sequence (Q6P7S1 whole entry): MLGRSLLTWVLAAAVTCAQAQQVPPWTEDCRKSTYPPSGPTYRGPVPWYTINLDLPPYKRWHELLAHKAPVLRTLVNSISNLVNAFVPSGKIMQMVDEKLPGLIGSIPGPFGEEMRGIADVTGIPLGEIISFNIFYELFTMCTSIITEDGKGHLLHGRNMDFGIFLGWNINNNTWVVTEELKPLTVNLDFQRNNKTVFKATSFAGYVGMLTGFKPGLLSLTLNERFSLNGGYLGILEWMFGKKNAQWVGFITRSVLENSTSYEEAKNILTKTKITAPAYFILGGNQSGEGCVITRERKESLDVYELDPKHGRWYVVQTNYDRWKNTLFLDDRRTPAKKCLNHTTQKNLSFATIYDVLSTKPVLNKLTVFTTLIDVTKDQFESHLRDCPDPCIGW
The series can be described thus: Inhibition of rat recombinant acid ceramidase expressed in human HEK293 cells using N-lauroylceramide as substrate incubated for 30 mins prior to substrate addition measured after 30 mins by LC/MS analysis. An outline of the steps:
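Rat AC from cell lysate: sucrose/Tris homogenate, 12000g pellet, freeze–thaw in PBS, 105000g supernatant. Enzyme (50 μg protein) preincubated 30 min, 37 °C, with inhibitor (final DMSO 1%) in pH 4.5 phosphate/citrate buffer with 0.1% NP-40, 150 mM NaCl, 3 mM DTT; 100 μM N-lauroylceramide, 30 min, 37 °C; lauric acid quantified by LC/MS against heptadecanoic acid standard.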

Series [2] in a line: Antiproliferative activity against human SW403 cells after 72 hrs by MTT assay. In kind it is functional, cell-based. Particulars: SW-403, 72 h; call rule not given here. In short, it runs like this:
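SW403 cells exposed to compounds for 72 h; viability read by MTT reduction, n=4 per drug concentration; EC50 derived from concentration–response.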
(In general: Tetrazolium assays rely on reduction of a dye to a coloured formazan, in cell work by metabolically active cells.)

The nature of series [3]: Chemical stability of the compound in DMSO-d6 solution after 120 mins by LC/MS analysis. In kind it is physicochemical. Particulars: 2 h.
A short description of series [4]: Chemical stability of the compound in buffer at pH 4.5 after 30 mins by LC/MS analysis. In kind it is physicochemical. The settings on record: read-out: Stability.
In series [5] the target is T2, Acid ceramidase (Homo sapiens, UniProt Q13510).
T2 sequence (Q13510 whole entry): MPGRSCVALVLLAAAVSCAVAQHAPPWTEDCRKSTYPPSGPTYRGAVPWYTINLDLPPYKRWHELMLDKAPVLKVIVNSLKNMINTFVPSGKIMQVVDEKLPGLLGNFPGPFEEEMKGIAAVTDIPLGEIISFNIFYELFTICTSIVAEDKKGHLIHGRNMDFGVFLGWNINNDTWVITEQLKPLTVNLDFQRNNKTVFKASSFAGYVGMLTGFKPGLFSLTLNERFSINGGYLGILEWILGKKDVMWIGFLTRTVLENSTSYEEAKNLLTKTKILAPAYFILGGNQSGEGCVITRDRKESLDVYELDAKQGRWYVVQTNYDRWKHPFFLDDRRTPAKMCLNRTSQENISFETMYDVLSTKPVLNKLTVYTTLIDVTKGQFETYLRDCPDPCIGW
The series can be described thus: Inhibition of acid ceramidase (unknown origin).

In general, IC50 refers to the concentration at which inhibition is half-maximal. For orientation: EC50 means the concentration at which the effect is half-maximal. A lower EC50 goes with an effect from little substance. As to `CCCCCCNC(=O)n1cc(F)c(=O)n(C)c1=O`, the IC50 at Acid ceramidase [1] (read-out: IC50) came to 0.013 µM. The response in series [2] was half-maximal at 22 µM (EC50). As to `CCCCCCNC(=O)n1c(C)c(C)c(=O)[nH]c1=O`, the Stability entry in series [3] is “Unstable”. Moreover, the IC50 result on Acid ceramidase [1] (hek293) is “ND(Unstable)”. Turning to `CCCCNC(=O)n1ccc(=O)[nH]c1=O`, the IC50 at Acid ceramidase [1] (read-out: IC50) turned out to be 8.5 µM. Regarding `CCCCCCNC(=O)n1ccc(=O)[nH]c1=O`, the concentration for half-maximal inhibition (IC50) on Acid ceramidase [1] (hek293, read-out: IC50) was 0.426 µM.

With `CCCCCCCCCNC(=O)n1ccc(=O)[nH]c1=O`, the 50% inhibitory concentration (IC50) at Acid ceramidase [1] (read-out: IC50) is 0.464 µM.

Consider `CCCCCCNC(=O)n1cc(F)c(=O)n(C(=O)c2ccccc2)c1=O`, for which, at Acid ceramidase [1] (read-out: IC50), the IC50 was 0.02 µM.

For `CCCCCCNC(=O)n1cc(F)c(=O)n(C(=O)OCC)c1=O`, the IC50 on Acid ceramidase [1] (read-out: IC50) was 0.012 µM.

As to `CCCCCCCCNC(=O)n1cc(F)c(=O)[nH]c1=O`, the IC50 at Acid ceramidase [1] (read-out: IC50) came to 0.046 µM. On the same count and under the same terms, the value for `CCCCCCNC(=O)n1cc(C)c(=O)[nH]c1=O` was 1.46 µM. Take `CCCCCCNC(=O)n1c(Cl)cc(=O)[nH]c1=O`: the Stability entry in series [3] is “Unstable”. Moreover, the 50% inhibitory concentration (IC50) entry on Acid ceramidase [1] (hek293) was “ND(Unstable)”.

Consider `CCCCCCNC(=O)n1ccc(=O)n(C)c1=O`, for which, at Acid ceramidase [1] (read-out: IC50), the IC50 stood at 0.053 µM. On to `CCCCCCNC(=O)n1cc(C#N)c(=O)[nH]c1=O`, for which, at Acid ceramidase [1] (hek293), the IC50 result is “ND(Unstable)”. For the same molecule, the remaining at 0.5 h in series [4] was found to be 22%.

In general, Ki refers to a measure of affinity in units of concentration, obtained from inhibition or displacement. A lower Ki goes with a stronger hold on the target. `CCCCCCCC/C=C\CCCCCCCC(=O)NCCO` [OLEOYLETHANOLAMIDE] registered an inhibitory constant (Ki) at Acid ceramidase [5] of 500 µM.

As to `CCCCCCCCNC(=O)n1cc(F)c(=O)n(C(=O)OC)c1=O`, at Acid ceramidase [1] (read-out: IC50), the half-inhibitory concentration (IC50) was determined as 0.004 µM. With `CCCCCCNC(=O)n1cc(C(F)(F)F)c(=O)[nH]c1=O`, on Acid ceramidase [1] (hek293, read-out: IC50), the IC50 amounted to 0.012 µM.

Regarding `CCCCCCNC(=O)n1cc(F)c(=O)n(CC)c1=O`, the IC50 at Acid ceramidase [1] (read-out: IC50) is 0.018 µM. The same measure, in the same setting: under `CCCCCCNC(=O)n1cc(F)c(=O)n(C(=O)OCC(C)C)c1=O` stands 0.016 µM. As for `CCCCCCCCNC(=O)n1ccc(=O)[nH]c1=O`, on Acid ceramidase [1] (read-out: IC50), the IC50 came out at 0.283 µM. In series [2], this molecule returned a concentration giving a half-maximal response (EC50) of 20 µM. Consider `CCCCCNC(=O)n1ccc(=O)[nH]c1=O`, for which the IC50 at Acid ceramidase [1] (read-out: IC50) worked out at 2.1 µM.

Consider `CCCCCCNC(=O)n1cc(F)c(=O)n(CC2CC2)c1=O`, for which the IC50 at Acid ceramidase [1] (read-out: IC50) stood at 0.061 µM.

In series [2], `CCCCCCNC(=O)n1cc(-c2ccccc2)c(=O)[nH]c1=O` showed a half-maximal effective concentration (EC50) of 24 µM. That is a double-digit micromolar value.

Consider `CCCCCCN(C)C(=O)n1ccc(=O)[nH]c1=O`, for which, at Acid ceramidase [1] (hek293), the half-maximal inhibitory concentration (IC50) result is on record as “Not Active”.

On to `CCCCCCNC(=O)N1CCC(=O)NC1=O`, for which, on Acid ceramidase [1] (hek293), the IC50 result is listed as “Not Active”. As for `CCCCCCNC(=O)n1cc(F)c(=O)n(C(=O)C(C)C)c1=O`, the IC50 at Acid ceramidase [1] (read-out: IC50) was determined as 0.021 µM. For the molecule `CCCCCCCNC(=O)n1ccc(=O)[nH]c1=O`, the IC50 at Acid ceramidase [1] (read-out: IC50) amounted to 0.325 µM. For `CCCCCCNC(=O)n1cc(CC)c(=O)[nH]c1=O`, on Acid ceramidase [1] (read-out: IC50), the IC50 amounted to 0.733 µM.

In the case of `CCCCCCNC(=O)n1cc(F)c(=O)[nH]c1=O` [CARMOFUR], the IC50 at Acid ceramidase [1] (hek293, read-out: IC50) turned out to be 0.029 µM. Turning to `CCCCCCNC(=O)n1cc(F)c(=O)n(C(=O)OC)c1=O`, the IC50 at Acid ceramidase [1] (read-out: IC50) stood at 0.007 µM.
